Reference: paper PMC7949150 (The Journal of Biological Chemistry, 2021)

Experiments:
Plasma protein binding = assay type: in vitro ADME
[1] = system: H3K27me3 levels in KARPAS-422 tumors; assay: Tumor pharmacodynamic assay; assay type: in vivo, mice; conditions: Day 12
PRC2 = PRC2 (Homo sapiens, UniProt Q15910); assay: Differential scanning fluorimetry binding assay; conditions: 750 nM PRC2, 20 μM compound, 200 μM activating peptide; mean ± SEM, N = 3
Outline: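 In-house pentameric PRC2 was mixed with test compound, H3K27me3 activator peptide and 4× thermal-shift dye in 50 mM Hepes pH 7.4, 100 mM NaCl, 1 mM TCEP, 0.2% DMSO. The mix was equilibrated 90 min at RT, then melted from 25 °C to 95 °C at 0.05 °C/s in a real-time PCR instrument. Tm was taken from the first-derivative peak and from a Boltzmann fit. ΔTm is compound minus DMSO control.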

Chain of PRC2 (Q15910 whole entry): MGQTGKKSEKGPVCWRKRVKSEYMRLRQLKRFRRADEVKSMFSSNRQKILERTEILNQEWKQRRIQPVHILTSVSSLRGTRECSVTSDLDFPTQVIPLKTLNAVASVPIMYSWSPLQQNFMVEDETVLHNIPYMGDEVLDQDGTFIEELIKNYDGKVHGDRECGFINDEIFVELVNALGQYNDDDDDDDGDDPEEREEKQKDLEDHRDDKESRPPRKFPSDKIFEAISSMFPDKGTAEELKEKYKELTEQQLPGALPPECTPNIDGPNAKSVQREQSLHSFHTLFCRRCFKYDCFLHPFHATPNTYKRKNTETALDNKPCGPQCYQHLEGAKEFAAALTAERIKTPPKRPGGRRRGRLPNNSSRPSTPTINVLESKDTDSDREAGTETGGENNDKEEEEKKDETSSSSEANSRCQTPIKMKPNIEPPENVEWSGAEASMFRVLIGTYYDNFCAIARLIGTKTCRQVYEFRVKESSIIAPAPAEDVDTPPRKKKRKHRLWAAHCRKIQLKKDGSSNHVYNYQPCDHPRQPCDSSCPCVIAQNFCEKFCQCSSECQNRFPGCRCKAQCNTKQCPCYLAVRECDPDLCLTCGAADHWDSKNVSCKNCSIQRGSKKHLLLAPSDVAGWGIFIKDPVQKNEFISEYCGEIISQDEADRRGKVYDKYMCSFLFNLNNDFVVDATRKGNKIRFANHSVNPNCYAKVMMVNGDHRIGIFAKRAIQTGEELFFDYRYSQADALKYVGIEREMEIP
Chain of PRC2 (O75530 whole entry partner): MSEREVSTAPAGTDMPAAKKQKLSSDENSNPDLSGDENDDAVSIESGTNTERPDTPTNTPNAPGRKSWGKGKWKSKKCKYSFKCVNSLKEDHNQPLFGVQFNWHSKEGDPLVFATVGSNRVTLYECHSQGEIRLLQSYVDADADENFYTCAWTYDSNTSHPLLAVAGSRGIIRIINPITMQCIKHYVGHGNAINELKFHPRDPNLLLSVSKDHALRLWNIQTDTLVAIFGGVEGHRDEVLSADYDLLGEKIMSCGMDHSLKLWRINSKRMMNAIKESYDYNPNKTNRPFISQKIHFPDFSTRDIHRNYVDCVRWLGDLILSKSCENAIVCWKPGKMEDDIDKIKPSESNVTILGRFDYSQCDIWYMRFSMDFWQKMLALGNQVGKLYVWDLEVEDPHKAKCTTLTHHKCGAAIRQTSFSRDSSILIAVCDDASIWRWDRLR
Chain of PRC2 (Q15022 whole entry partner): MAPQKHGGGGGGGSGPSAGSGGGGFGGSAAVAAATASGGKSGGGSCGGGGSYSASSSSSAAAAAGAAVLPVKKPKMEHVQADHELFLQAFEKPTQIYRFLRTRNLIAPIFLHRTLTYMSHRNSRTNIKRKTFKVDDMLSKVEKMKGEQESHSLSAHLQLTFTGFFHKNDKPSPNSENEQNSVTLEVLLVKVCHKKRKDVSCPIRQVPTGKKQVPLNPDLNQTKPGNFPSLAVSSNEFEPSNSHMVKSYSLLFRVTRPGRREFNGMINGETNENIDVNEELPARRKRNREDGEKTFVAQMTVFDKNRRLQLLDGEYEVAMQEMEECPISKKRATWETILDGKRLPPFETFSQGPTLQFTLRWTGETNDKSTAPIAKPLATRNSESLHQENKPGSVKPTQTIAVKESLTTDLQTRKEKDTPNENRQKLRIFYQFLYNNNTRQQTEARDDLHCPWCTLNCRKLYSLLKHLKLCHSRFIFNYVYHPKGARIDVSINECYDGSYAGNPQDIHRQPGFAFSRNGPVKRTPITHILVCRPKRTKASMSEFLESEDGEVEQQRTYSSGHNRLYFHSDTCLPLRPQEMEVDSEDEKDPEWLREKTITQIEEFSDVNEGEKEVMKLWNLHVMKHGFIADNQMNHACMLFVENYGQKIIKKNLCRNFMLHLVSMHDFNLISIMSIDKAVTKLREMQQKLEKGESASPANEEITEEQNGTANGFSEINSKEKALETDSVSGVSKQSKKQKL
Chain of PRC2 (Q16576 whole entry partner): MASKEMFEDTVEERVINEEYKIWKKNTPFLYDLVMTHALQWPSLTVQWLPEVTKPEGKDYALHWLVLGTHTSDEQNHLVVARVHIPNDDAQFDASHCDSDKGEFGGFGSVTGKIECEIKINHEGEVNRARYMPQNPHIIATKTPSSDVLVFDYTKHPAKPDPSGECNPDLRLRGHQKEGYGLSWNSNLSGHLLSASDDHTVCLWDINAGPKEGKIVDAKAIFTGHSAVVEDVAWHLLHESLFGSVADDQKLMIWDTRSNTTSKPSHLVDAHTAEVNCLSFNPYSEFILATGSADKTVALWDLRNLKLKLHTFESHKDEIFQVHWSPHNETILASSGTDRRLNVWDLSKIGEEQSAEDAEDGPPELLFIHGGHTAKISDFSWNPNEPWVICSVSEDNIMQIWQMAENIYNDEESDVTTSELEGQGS
Chain of PRC2 (Q09028 whole entry partner): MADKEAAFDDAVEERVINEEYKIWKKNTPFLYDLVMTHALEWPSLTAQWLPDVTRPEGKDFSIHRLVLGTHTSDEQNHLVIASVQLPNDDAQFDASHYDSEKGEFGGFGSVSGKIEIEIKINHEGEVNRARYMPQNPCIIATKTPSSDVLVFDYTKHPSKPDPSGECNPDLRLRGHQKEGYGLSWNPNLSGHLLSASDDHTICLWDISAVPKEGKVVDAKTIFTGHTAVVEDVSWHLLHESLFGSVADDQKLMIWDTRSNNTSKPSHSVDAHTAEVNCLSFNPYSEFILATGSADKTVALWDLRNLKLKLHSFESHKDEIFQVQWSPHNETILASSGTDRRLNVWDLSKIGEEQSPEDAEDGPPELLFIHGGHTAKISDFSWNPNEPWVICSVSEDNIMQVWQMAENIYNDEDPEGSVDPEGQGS

| SMILES | total plasma levels (25 mg/kg QD PO, 1 h postdose on Day 12) | total concentration in tumors (female, CB-17 SCID, mouse, in vivo) | fraction unbound (Plasma protein binding) | reduction in H3K27me3 levels in tumors ([1]; 25 mg/kg QD PO) | H3K27me3 levels in tumors ([1]; 160 mg/kg BID PO) | ΔTmD (first derivative melting peak) (PRC2) |
| --- | --- | --- | --- | --- | --- | --- |
| CCN(c1cc(-c2ccc(CN3CCOCC3)cc2)cc(C(=O)NCc2c(C)cc(C)[nH]c2=O)c1C)C1CCOCC1 [Tazemetostat] | 6100 ng/mL | 730 ng/g | 0.009 | no statistically significant reduction | significant loss of H3K27me3 levels | – |
| COc1cc(C)[nH]c(=O)c1CNC(=O)c1c(C)n([C@H](C)C2CCN(CC(F)(F)F)CC2)c2ccccc12 [CPI-1205, (R)-N-((4-Methoxy-6-methyl-2-oxo-1,2-dihydropyridin-3-yl)methyl)-2-methyl-1-(1-(1-(2,2,2-trifluoroethyl)piperidin-4-yl)ethyl)-1H-indole-3-carboxamide] | – | – | – | – | – | 11.54 ± 0.05 °C |
